Measurements published in ChEMBL document CHEMBL4334422, “Toxicities and beneficial protection of H2S donors based on nonsteroidal anti-inflammatory drugs” (Medchemcomm, 2019).
The source made the active and inactive calls. No cut-off for these calls is given here.

Assays:
[1] = Toxicity in Wistar kyoto rat assessed as intact hepatic lobule structure at 10 mg/kg, ip administered for 14 days by H and E staining based assay; format: organism-based; settings: in vivo, 336 h
In short: (§1)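 WKY rats were dosed intraperitoneally at 10 mg/kg daily for 14 days, using the 10% 1,3-propanediol vehicle, with a vehicle control group. Liver and kidney were collected and fixed immediately in 4% glutaraldehyde. Sections were stained with haematoxylin and eosin and scored for structural change under light microscopy.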

[2] = Toxicity in Wistar kyoto rat assessed as central venous in liver at 10 mg/kg, ip administered for 14 days by H and E staining based assay; format: organism-based; settings: in vivo, 336 h
In short: (§2)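 WKY rats were given 10 mg·kg⁻¹ intraperitoneally daily for 14 days, with vehicle-treated controls. Liver and kidney were collected and fixed in 4% glutaraldehyde. Tissue was examined after HE staining by light microscopy and by transmission electron microscopy at 6000, 10000 and 20000-fold.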

[3] = Toxicity in Wistar kyoto rat assessed as hepatic sinus congestion at 10 mg/kg, ip administered for 14 days by H and E staining based assay; format: organism-based; settings: in vivo, 336 h; in short: as §2
[4] = Toxicity in Wistar kyoto rat assessed as swollen hepatocytes at 10 mg/kg, ip administered for 14 days by H and E staining based assay; format: organism-based; settings: in vivo, 336 h; in short: as §1
[5] = Toxicity in Wistar kyoto rat assessed as visible gaps in hepatocytes at 10 mg/kg, ip administered for 14 days by H and E staining based assay; format: organism-based; settings: in vivo, 336 h; in short: as §1
[6] = Toxicity in Wistar kyoto rat assessed as light staining in cytoplasm of liver tissue at 10 mg/kg, ip administered for 14 days by H and E staining based assay; format: organism-based; settings: in vivo, 336 h; in short: as §1
[7] = Toxicity in Wistar kyoto rat assessed as swollen proximal convoluted tubule cells at 10 mg/kg, ip administered for 14 days by H and E staining based assay; format: organism-based; settings: in vivo, 336 h; in short: as §1
[8] = Toxicity in Wistar kyoto rat assessed as loose cytoplasm in kidney tissue at 10 mg/kg, ip administered for 14 days by H and E staining based assay; format: organism-based; settings: in vivo, 336 h; in short: as §1
[9] = Toxicity in Wistar kyoto rat assessed as necrosis in renal tubular epithelial cells at 10 mg/kg, ip administered for 14 days by H and E staining based assay; format: organism-based; settings: in vivo, 336 h; in short: as §1
[10] = Toxicity in Wistar kyoto rat assessed as abnormal nuclear morphology in liver tissue at 10 mg/kg, ip administered for 14 days by TEM assay; format: organism-based; settings: in vivo, 336 h; in short: as §2
[11] = Toxicity in Wistar kyoto rat assessed as chromatin edge collection in liver tissue at 10 mg/kg, ip administered for 14 days by TEM assay; format: organism-based; settings: in vivo, 336 h; in short: as §2
[12] = Toxicity in Wistar kyoto rat assessed as swollen glomerular endothelial cells at 10 mg/kg, ip administered for 14 days by TEM assay; format: organism-based; settings: in vivo, 336 h
In short: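 After 14 days of daily intraperitoneal dosing at 10 mg/kg in WKY rats, with vehicle controls, liver and kidney were fixed in 4% glutaraldehyde. Ultrastructure was examined by transmission electron microscopy at 6000-, 10000- and 20000-fold magnification.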

[13] = Toxicity in Wistar kyoto rat assessed as a large amount of exudation in glomerulus at 10 mg/kg, ip administered for 14 days by TEM assay; format: organism-based; settings: in vivo, 336 h; in short: as §2
[14] = Toxicity in Wistar kyoto rat assessed as swollen gastric cell at 10 mg/kg, ip administered for 14 days by H and E staining based optical microscopic method; format: organism-based; settings: in vivo, 336 h
In short: (§3)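 WKY rats, 3 per group, were dosed for 14 days, with the compound at 10 mg/kg per dose and the ibuprofen comparator at 6.1 mg/kg. Rats were anaesthetised with ether and killed by cervical dislocation. Stomach and intestine were sectioned at 5-10 µm, stained with haematoxylin and eosin, and examined by optical microscopy.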

[15] = Toxicity in Wistar kyoto rat assessed as reduction in intestinal mucosal congestion symptoms at 10 mg/kg, ip administered for 14 days by H and E staining based optical microscopic method; format: organism-based; settings: in vivo, 336 h; in short: as §3
Rattus norvegicus [16] = test: Antihypertensive activity in ip dosed spontaneously hypertensive Wistar kyoto rat assessed as reduction in diastolic arterial pressure administered for 6 hrs and measured every 30 mins post treatment by tail-cuff method; format: functional, organism-based
In short: (§4)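 Male SHRs (8 weeks, 300 ± 25 g; 6 per group), given compound intraperitoneally once daily at 8 am in 0.5% (w/v) sodium carboxymethyl cellulose/DMSO 3/1 (v/v), 2 mL·kg⁻¹. Vehicle-treated SHR and WKY controls. SBP, DBP and heart rate were measured by tail-cuff on awake, restrained rats before dosing, then every 30 min for 6 h. Values are mean ± SD of four independent experiments.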

[17] = Cardiotoxicity in SHR rat assessed as neatly arranged myocardial fibers at 10 mg/kg, ip administered for 14 days by H and E staining based microscopic assay; format: toxicity, organism-based; settings: in vivo, 336 h
In short: (§5)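 SHRs were given 10 mg·kg⁻¹ intraperitoneally per day for 14 consecutive days, with an ibuprofen comparator and a normal control. Myocardial tissue was then removed. Sections were HE-stained for light microscopy and also examined by transmission electron microscopy at 6000, 10000 and 20000-fold.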

[18] = Cardiotoxicity in SHR rat assessed as thin myocardial fiber formation at 10 mg/kg, ip administered for 14 days by H and E staining based microscopic assay; format: toxicity, organism-based; settings: in vivo, 336 h; in short: as §5
[19] = Cardiotoxicity in SHR rat assessed as myocardial fibers thickening at 10 mg/kg, ip administered for 14 days by H and E staining based microscopic assay; format: toxicity, organism-based; settings: in vivo, 336 h; in short: as §5
Rattus norvegicus [20] = test: Antihypertensive activity in ip dosed spontaneously hypertensive Wistar kyoto rat assessed as reduction in systolic arterial pressure administered for 6 hrs and measured every 30 mins post treatment by tail-cuff method; format: functional, organism-based; in short: as §4
Rattus norvegicus [21] = test: Antihypertensive activity in spontaneously hypertensive Wistar kyoto rat assessed as reduction in systolic arterial pressure at 10 mg/kg, ip administered for 6 hrs and measured every 30 mins post treatment by tail-cuff method; format: functional; in short: as §4
Rattus norvegicus [22] = test: Antihypertensive activity in spontaneously hypertensive Wistar kyoto rat assessed as reduction in systolic arterial pressure at 40 mg/kg, ip administered for 6 hrs and measured every 30 mins post treatment by tail-cuff method; format: functional; in short: as §4
Rattus norvegicus [23] = test: Antihypertensive activity in spontaneously hypertensive Wistar kyoto rat assessed as reduction in diastolic arterial pressure at 10 mg/kg, ip administered for 6 hrs and measured every 30 mins post treatment by tail-cuff method; format: functional; in short: as §4
Rattus norvegicus [24] = test: Antihypertensive activity in spontaneously hypertensive Wistar kyoto rat assessed as reduction in diastolic arterial pressure at 20 mg/kg, ip administered for 6 hrs and measured every 30 mins post treatment by tail-cuff method; format: functional; in short: as §4
Rattus norvegicus [25] = test: Antihypertensive activity in spontaneously hypertensive Wistar kyoto rat assessed as reduction in diastolic arterial pressure at 40 mg/kg, ip administered for 6 hrs and measured every 30 mins post treatment by tail-cuff method; format: functional; in short: as §4
H9c2 = test: Cytoprotective activity against H2O2-induced toxicity in rat H9c2 cells assessed as reduction in cell de-fromation at 10 to 80 uM pretreated with compound followed by H2O2 addition and measured after 1 to 8 hrs by giemsa staining based microscopic method; format: functional
In short: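 H9c2 cells were injured with H₂O₂ (400 µM) for 1, 4 or 8 h to give light, medium and heavy damage, in the presence of compound at 10–80 µM. Acetaminophen or ibuprofen served as controls. Viability was measured as mean ± SD of three experiments. SOD and MDA contents were measured as mean ± SD of four experiments. Morphology was assessed by Giemsa staining under light microscopy.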

Rattus norvegicus [26] = test: Cardioprotective activity in SHR rat assessed as neatly arrange myofibrils at 10 mg/kg, ip administered for 14 days by TEM analysis; format: functional, organism-based; in short: as §5
Rattus norvegicus [27] = test: Cardioprotective activity in SHR rat assessed as change in muscle fiber nature at 10 mg/kg, ip administered for 14 days by TEM analysis; format: functional, organism-based; in short: as §5

Compound: CC(C)Cc1ccc(C(C)C(=O)Oc2ccc(C(N)=S)cc2)cc1 (stereo not drawn)
- Activity [1]: Non-Toxic
- Activity [2]: Toxic
- Activity [3]: Toxic
- Activity [4]: Toxic
- Activity [5]: Toxic
- Activity [6]: Toxic
- Activity [7]: Toxic
- Activity [8]: Toxic
- Activity [9]: Toxic
- Activity [10]: Toxic
- Activity [11]: Toxic
- Activity [12]: Toxic
- Activity [13]: Toxic
- Activity [14]: Non-Toxic
- Activity [15]: Non-Toxic
- Activity (Rattus norvegicus [16]): Dose-dependent effect
- Activity [17]: Non-Toxic
- Activity [18]: Active
- Activity [19]: Active

Compound: CC(=O)Nc1ccc(OC(=O)CCCCC2CCSS2)cc1 (stereo not drawn)
- Activity (Rattus norvegicus [20]): Dose-dependent effect
- Systolic arterial pressure (Rattus norvegicus [21]): 139.1 mmHg
- Activity (Rattus norvegicus [22]): 115.3 mmHg
- Activity (Rattus norvegicus [16]): Dose-dependent effect
- Diastolic arterial pressure (Rattus norvegicus [23]): 113.8 mmHg
- Activity (Rattus norvegicus [24]): 110.9 mmHg
- Activity (Rattus norvegicus [25]): 99.4 mmHg
- Activity (H9c2): Active
- Activity [17]: Non-Toxic
- Activity [18]: Active
- Activity (Rattus norvegicus [26]): Active
- Activity (Rattus norvegicus [27]): Active

Compound: CC(C)Cc1ccc(C(C)C(=O)Oc2ccc(-c3cc(=S)ss3)cc2)cc1 (stereo not drawn)
- Activity [1]: Non-Toxic
- Activity [2]: Toxic
- Activity [3]: Toxic
- Activity [4]: Toxic
- Activity [5]: Toxic
- Activity [6]: Toxic
- Activity [8]: Toxic
- Systolic arterial pressure (Rattus norvegicus [21]): 142.9 mmHg
- Activity (Rattus norvegicus [22]): 135.1 mmHg
- Diastolic arterial pressure (Rattus norvegicus [23]): 116.3 mmHg
- Activity (Rattus norvegicus [24]): 115.1 mmHg
- Activity (Rattus norvegicus [25]): 112.4 mmHg
